The text below walks through data of ChEMBL document CHEMBL1955807, “Enaminones 12. An explanation of anticonvulsant activity and toxicity per Linus Pauling's clathrate hypothesis” (Eur J Med Chem, 2012).

The species entered for data set [1] is Rattus norvegicus. Kind of data set: Protective index, ratio of TD50 for rat to ED50 for rat. The method in brief:
(§1)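 Phase VIB in male Sprague-Dawley rats dosed ip. The median effective dose (MES ED50) and median neurotoxic dose (TD50) were determined with confidence limits. Protective index was calculated as TD50/ED50.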

Data set [2] in a line: Neurotoxicity in rat. The format is toxicity, organism-based. The conditions noted are these: in vivo. The method in brief:
as §1

The species entered for data set [3] is Rattus norvegicus. Nature of the data set: Anticonvulsant activity in rat assessed as protection against maximal electroshock-induced seizure. Format: functional. The procedure, abridged: as §1
On the technique in general: In the maximal electroshock model the usual endpoint is tonic extension of the hind limbs.

The test system of data set [4] is Mus musculus. Kind of data set: Anticonvulsant activity in CF1 mouse assessed as protection against maximal electroshock-induced seizure up to 300 mg/kg, ip after 30 mins to 4 hrs. Format: functional, organism-based. Also on record: dose 300 mg/kg. The method in brief: (§2)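 Phase I screen in mice: compounds suspended in 30% poly(ethylene glycol) 400 and given ip at three dose levels (30, 100 and 300 mg/kg). Anticonvulsant protection (MES, scPTZ) and neurologic toxicity by rotorod (inability to grasp) recorded 30 min and 4 h after dosing. Results were reported as animals affected over animals tested. Class 1 means activity at ≤100 mg/kg; class 3 means no activity at 300 mg/kg.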

In data set [5] the test system is Mus musculus. Kind of data set: Anticonvulsant activity in CF1 mouse assessed as protection against subcutaneous pentylenetetrazole-induced seizure at 300 mg/kg, ip after 30 mins. Format: functional, organism-based. Details: dose 300 mg/kg. The procedure, abridged: as §2
Data set [6] relates to Mus musculus. Nature of the data set: Neurotoxicity in CF1 mouse assessed as myoclonic jerks at 100 mg/kg, ip after 4 hrs by rotarod test. Format: toxicity, organism-based. Also on record: dose 100 mg/kg, route intraperitoneal. The conditions noted are these: in vivo. The method in brief:
as §2

The subject of data set [7] is Mus musculus. Nature of the data set: Toxicity in CF1 mouse assessed as mortality at 30 mg/kg, ip after 4 hrs. The format is organism-based. Details: dose 30 mg/kg, route intraperitoneal. The conditions noted are these: in vivo.
In data set [8] the test system is Mus musculus. Nature of the data set: Neurotoxicity in CF1 mouse assessed as muscle spasms at 100 to 300 mg/kg, ip after 30 mins by rotarod test. Format: toxicity, organism-based, Muscle tissue. Also on record: dose 100-300 mg/kg, route intraperitoneal. The conditions noted are these: in vivo, 0.5 h. The method in brief: as §2
On the technique in general: The rotarod test checks motor coordination on a turning rod.

The subject of data set [9] is Mus musculus. Kind of data set: Toxicity in CF1 mouse assessed as mortality at 30 mg/kg, ip after 30 mins. Also on record: dose 30 mg/kg, route intraperitoneal. The conditions noted are these: in vivo, 0.5 h. Format: organism-based.
For data set [10], the system named is Mus musculus. Nature of the data set: Neurotoxicity in CF1 mouse at 300 mg/kg, ip after 4 hrs by rotarod test. Format: toxicity, organism-based. Also on record: dose 300 mg/kg, route intraperitoneal. The conditions noted are these: in vivo. The method in brief:
as §2

In data set [11] the test system is Mus musculus. Kind of data set: Neurotoxicity in CF1 mouse at 300 mg/kg, ip after 30 mins by rotarod test. The format is toxicity, organism-based. Details: dose 300 mg/kg, route intraperitoneal. The conditions noted are these: in vivo, 0.5 h. The procedure, abridged:
as §2

The subject of data set [12] is Mus musculus. Nature of the data set: Neurotoxicity in CF1 mouse at 100 mg/kg, ip after 30 mins by rotarod test. The format is toxicity, organism-based. Also on record: dose 100 mg/kg, route intraperitoneal. The conditions noted are these: in vivo, 0.5 h. The method in brief:
as §2

In data set [13] the test system is Rattus norvegicus. Nature of the data set: Anticonvulsant activity in ip dosed Sprague-Dawley rat assessed as protection against maximal electroshock-induced seizure. Format: functional. The procedure, abridged: as §1
For data set [14], the system named is Mus musculus. Kind of data set: Anticonvulsant activity in CF1 mouse assessed as protection against maximal electroshock-induced seizure at 100 mg/kg, ip after 15 mins. Format: functional, organism-based. Also on record: dose 100 mg/kg.
A short description of data set [15]: Neurotoxicity in ip dosed Sprague-Dawley rat by rotarod test. The format is toxicity, organism-based. The conditions noted are these: in vivo. The procedure, abridged: as §1
The species named for data set [16] is Rattus norvegicus. Nature of the data set: Protective index, ratio of TD50 for Sprague-Dawley rat by rotarod test to ED50 for Sprague-Dawley rat by MES test.
Data set [17] relates to Mus musculus. Kind of data set: Neurotoxicity in CF1 mouse assessed as muscle spasms at 300 mg/kg, ip by rotarod test. The format is toxicity, organism-based, Muscle tissue. Details: dose 300 mg/kg, route intraperitoneal. The conditions noted are these: in vivo. The method in brief:
as §2

Data set [18] has as its system Mus musculus. Nature of the data set: Neurotoxicity in CF1 mouse assessed as muscle spasms at 100 mg/kg, ip by rotarod test. Format: toxicity, organism-based, Muscle tissue. The conditions noted are these: in vivo. Also on record: dose 100 mg/kg, route intraperitoneal. The method in brief:
as §2

Data set [19] deals with Mus musculus. Nature of the data set: Neurotoxicity in CF1 mouse at 100 mg/kg, ip by rotarod test. The format is toxicity, organism-based. The conditions noted are these: in vivo. Details: dose 100 mg/kg, route intraperitoneal. The procedure, abridged: as §2
The subject of data set [20] is Rattus norvegicus. Nature of the data set: Anticonvulsant activity in Sprague-Dawley rat assessed as protection against subcutaneous pentylenetetrazole-induced seizure at 30 mg/kg, ip after 4 hrs. Format: functional, organism-based. Also on record: dose 30 mg/kg.
Data set [21] concerns Rattus norvegicus. Kind of data set: Anticonvulsant activity in Sprague-Dawley rat assessed as protection against maximal electroshock-induced seizure at 30 mg/kg, ip after 1 hr.
Data set [22] concerns Mus musculus. Kind of data set: Neurotoxicity in CF1 mouse up to 300 mg/kg, ip after 30 mins to 4 hrs by rotarod test. Format: toxicity, organism-based. Details: dose 300 mg/kg, route intraperitoneal. The conditions noted are these: in vivo. The procedure, abridged: as §2
Data set [23] deals with Mus musculus. Nature of the data set: Anticonvulsant activity in CF1 mouse assessed as protection against maximal electroshock-induced seizure at 300 mg/kg, ip after 30 mins to 4 hrs. Format: functional, organism-based. Details: dose 300 mg/kg. The procedure, abridged: as §2
Data set [24] relates to Mus musculus. Nature of the data set: Neurotoxicity in CF1 mouse at 300 mg/kg, ip after 30 mins to 4 hrs by rotarod test. The format is toxicity, organism-based. Details: dose 300 mg/kg, route intraperitoneal. The conditions noted are these: in vivo. The method in brief:
as §2

In data set [25] the test system is Mus musculus. Kind of data set: Anticonvulsant activity in CF1 mouse assessed as protection against maximal electroshock-induced seizure at 100 mg/kg, ip after 30 mins. Format: functional, organism-based. Details: dose 100 mg/kg. The method in brief: as §2

Active and inactive are the calls of the source. The rule behind the calls is not given here. A value given as a limit tells only on which side of the number the result lay.

What is called TD50 is the dose at which the toxic effect under study appears in half of the subjects. Low values mean greater toxicity, high ones lower toxicity. Usually ED50 stands for the dose that gives a 50% effect, or the effect in half of the subjects. As to `Cc1cc(NC(=O)c2c(C)cccc2C)no1` [SORETOLIDE], the PI in the data set filed under Rattus norvegicus [1] is given as more than 54.3. Moreover, the TD50 in data set [2] was more than 500 mg/kg. For the same molecule, in the data set listed under Rattus norvegicus [3], the ED50 was 9.2 mg/kg.
The corresponding values for `Cc1cc(NC2=CC(=O)C(C(=O)OC(C)(C)C)C(C)C2)no1` (stereo unspecified) are more than 17.8, more than 500 mg/kg and 28.1 mg/kg.
As to `Cc1cc(C(=O)NC2=CC(=O)CCC2)no1`, the result in the data set on Mus musculus [4] and in the data set on Mus musculus [5] was inactive.
`CC1(C)CC(=O)C=C(N)C1`: the Activity result in the data set with Mus musculus [6], in the data set with Mus musculus [7], in the data set with Mus musculus [8] and with Mus musculus [9] was “Toxic” each time. The outcome with Mus musculus [4] and in the data set with Mus musculus [5] was inactive.
With `Cc1cc(C(=O)NC2=CC(=O)CC(C)C2)no1` (stereo unspecified), the result in the data set with Mus musculus [4] and in the data set with Mus musculus [5] was inactive. Moreover, the Activity result in the data set with Mus musculus [10] and in the data set with Mus musculus [11] was “Toxic” each time.
As for `Cc1cccc(C)c1NC(=O)c1conc1C`, the PI in the data set filed under Rattus norvegicus [1] was more than 56.2. Besides, the TD50 in data set [2] is more than 500 mg/kg. In the data set filed under Rattus norvegicus [3], the ED50 came out at 8.9 mg/kg.
Turning to `Cc1oncc1CNC1=CC(=O)CC(C)C1` (stereo unspecified), the outcome in the data set on Mus musculus [4] and with Mus musculus [5] was inactive.
On to `Cc1cc(NC2=CC(=O)CC(C)C2)no1` (stereo unspecified), for which the Activity result with Mus musculus [12] was “Toxic”. Further, the ED50 with Rattus norvegicus [13] came out at 66 mg/kg. In addition, the result with Mus musculus [14] and with Mus musculus [5] was Active. The molecule also had a TD50 in [15] of more than 120 mg/kg. For the same molecule, the PI in the data set listed under Rattus norvegicus [16] stood at 1.8.
For `Cc1cc(C(=O)NC2=CC(=O)CC(C)(C)C2)no1`, the result with Mus musculus [4] and with Mus musculus [5] was inactive.
On to `Cc1oncc1CNC1=CC(=O)CC(C)(C)C1`, for which the result in the data set with Mus musculus [4] and in the data set on Mus musculus [5] was inactive.
On to `CC1CC(=O)C=C(N)C1` (stereo unspecified), for which the Activity entry in the data set with Mus musculus [17], in the data set on Mus musculus [18] and with Mus musculus [11] was “Toxic” throughout. The outcome with Mus musculus [4] and with Mus musculus [5] was inactive.
For `NC1=CC(=O)CCC1`, the Activity result with Mus musculus [19], in the data set on Mus musculus [18] and in the data set on Mus musculus [11] was “Toxic” each time. Further, the result in the data set on Mus musculus [4] and with Mus musculus [5] was inactive.
On to `Cc1cc(NC2=CC(=O)CCC2)no1`, for which the outcome with Rattus norvegicus [20], with Rattus norvegicus [21] and in the data set with Mus musculus [5] was Active. For the same molecule, the result in the data set on Mus musculus [4] was inactive. Further, in the data set on Mus musculus [22], the Activity result was “Non-toxic”.
Turning to `CCOC(=O)C1C(=O)C=C(Nc2cc(C)on2)CC1C` (stereo unspecified), in the data set listed under Rattus norvegicus [1], the PI was more than 7.3. In data set [2], the TD50 was more than 500 mg/kg. In addition, the ED50 in the data set listed under Rattus norvegicus [3] came out at 68.9 mg/kg.
For the molecule `Cc1cc(C(=O)Nc2c(C)cccc2C)no1`, the PI in the data set filed under Rattus norvegicus [1] is more than 90.9. In addition, in [2], the TD50 was more than 500 mg/kg. In the data set filed under Rattus norvegicus [3], the ED50 stood at 5.5 mg/kg.
With `Cc1cc(NC2=CC(=O)CC(C)(C)C2)no1`, the Activity entry with Mus musculus [12] and in the data set on Mus musculus [24] was “Toxic” in each case. Moreover, the result in the data set with Mus musculus [23] and in the data set with Mus musculus [25] was Active. Further, the result in the data set on Mus musculus [5] was inactive.
Consider `Cc1cc(NC2=CC(=O)C(C(=O)OC(C)(C)C)C(C(F)(F)F)C2)no1` (stereo unspecified), for which the outcome with Mus musculus [4] and with Mus musculus [5] was inactive.
